This note sets out measurements from PMC3515842 (Journal of medicinal chemistry, 2012).

Data set [1] concerns the target total AP site incision activity of HeLa whole cell extract (APE1) (Homo sapiens, UniProt P27695). In words: HeLa whole cell extract incision assay. The data set is classed as biochemical. The settings on record: for inhibition at 100 µM: read-out: inhibition of the incision activity of HeLa extracts.
Data set [2] deals with T1, APE1 (Homo sapiens, UniProt P27695). In words: enzyme kinetic studies of APE1 incision. It is filed as biochemical. Particulars: for KM increase: 5, 10 or 20 µM inhibitor; for mode of inhibition: Lineweaver-Burk analysis; for kcat decrease: only at the high inhibitor concentration.
T1 sequence (P27695 whole entry): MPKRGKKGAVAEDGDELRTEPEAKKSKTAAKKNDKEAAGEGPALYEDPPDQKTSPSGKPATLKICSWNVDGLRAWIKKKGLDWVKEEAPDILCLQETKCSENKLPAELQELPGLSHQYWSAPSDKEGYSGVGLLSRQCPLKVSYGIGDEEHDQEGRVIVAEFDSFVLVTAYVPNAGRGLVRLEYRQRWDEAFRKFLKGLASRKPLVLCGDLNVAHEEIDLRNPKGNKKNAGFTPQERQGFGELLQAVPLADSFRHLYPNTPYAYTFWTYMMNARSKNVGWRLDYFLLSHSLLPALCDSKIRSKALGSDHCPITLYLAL
In another data set the target is APE1-DNA complex (Homo sapiens, UniProt P27695). In words: electrophoretic mobility shift assay. It is filed as binding. Particulars: protein pre-treated with 30 µM inhibitor. In a few lines:
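Recombinant wild-type APE1 (10 ng, ~28 nM) was preincubated 10 min on ice with test compound (1, 3, 10, 30, 100 µM) or 1% DMSO. 32P AP-DNA (100 fmol, 10 nM) was added for 5 min on ice. Complex and free DNA were separated on native 8% PAGE (2 h, 120 V); percent DNA bound was read by phosphorimager.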

The next data set deals with HeLa cells. In words: MMS and TMZ potentiation / HeLa cell viability assay. It is filed as cell-based, human. Particulars: for IC50: Homo sapiens, read-out: 50% reduction in cell viability as a single agent; for IC50 / concentration of optimal synergy with MMS and TMZ: 24 h; for potentiation of cytotoxic effects of MMS and TMZ / concentration of optimal synergy with MMS and TMZ: MMS 0.4 mM or TMZ 1 mM. In a few lines: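 HeLa cells in DMEM with 10% FBS, seeded at 6K/well and left overnight to attach. Medium was then replaced with fresh medium holding serial dilutions of test compound (5–30 µM), with or without MMS (0.4 mM) or TMZ (1 mM), for 24 h. Viability was read by CellTiter Glo luminescence after 30 min at room temperature, as percent of DMSO control, normalized to 100% per alkylating agent without compound.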

Another data set concerns the target CYP3A4 (Homo sapiens, UniProt P08684). In words: CYP3A4 inhibition. The data set is classed as in vitro ADME.
A short description of the next data set: Caco-2 permeability. The data set is classed as in vitro ADME. The settings on record: human, Caco-2, pH 7.4.
Data set [3] is described as follows: in vivo PK analysis, IP administration. Particulars: IP 30 mg/kg, CD1 mice, 24 hour observation.
For data set [4], the target named is T1, APE1. The experiment in a line: fluorescence-based qHTS assay of APE1 endonuclease activity. The data set is classed as biochemical. Particulars: for less activity than the corresponding amide analog (4): relative to 4.

Sequence of total AP site incision activity of HeLa whole cell extract (APE1) (P27695 whole entry): as above
Sequence of APE1-DNA complex (P27695 whole entry, one chain of several): as the sequence (P27695 whole entry) above
Sequence of CYP3A4 (P08684 whole entry, species assumed): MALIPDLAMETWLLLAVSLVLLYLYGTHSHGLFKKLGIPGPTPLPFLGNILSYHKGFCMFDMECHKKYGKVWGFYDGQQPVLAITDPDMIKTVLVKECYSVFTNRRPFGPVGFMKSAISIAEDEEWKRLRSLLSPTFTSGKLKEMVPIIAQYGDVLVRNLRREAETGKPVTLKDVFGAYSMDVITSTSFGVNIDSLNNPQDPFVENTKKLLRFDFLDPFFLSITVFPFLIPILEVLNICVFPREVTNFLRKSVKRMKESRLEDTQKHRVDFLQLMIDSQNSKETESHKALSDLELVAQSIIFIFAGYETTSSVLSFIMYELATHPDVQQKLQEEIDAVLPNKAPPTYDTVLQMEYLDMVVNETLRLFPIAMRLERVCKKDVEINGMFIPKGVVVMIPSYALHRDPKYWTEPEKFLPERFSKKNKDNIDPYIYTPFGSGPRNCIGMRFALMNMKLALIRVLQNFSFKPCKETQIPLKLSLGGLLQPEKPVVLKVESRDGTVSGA

Take `CC(=O)Nc1sc2c(c1-c1nc3ccccc3s1)CCN(C(C)C)C2` [Compound 3, N-(3-(benzo[d]thiazol-2-yl)-6-isopropyl-4,5,6,7-tetrahydrothieno[2,3-c]pyridin-2-yl)acetamide]: the inhibition at 100 µM in data set [1] is around 100%. For the same compound, on APE1 [2], the KM increase is recorded as at most 4 fold, the mode of inhibition entry is “competitive inhibitors” and the kcat decrease entry is on record as “less than 6 fold”. The APE1-DNA binary complex entry at APE1-DNA complex was “essentially absent”. For the same compound, in the data set with HeLa cells, the IC50 was around 15 µM; the “potentiation of cytotoxic effects of MMS and TMZ” value is listed as “greatly potentiated”; the “concentration of optimal synergy with MMS and TMZ” value fell in the range of 5 to 10 µM. Besides, the “CYP3A4 (inh. @ 10 µM)” value at CYP3A4 is 53%. The same compound had a Papp in “Caco-2 permeability” of 500 ×10⁻⁶ cm/s. Also, in data set [3], the tolerability result is listed as “well tolerated by the animals, with no adverse effects noted”.

`CC(=O)Nc1sc2c(c1-c1nc3ccccc3s1)CCNC2` [Compound 4]: in data set [1], the inhibition at 100 µM is around 100%.

`CC(=O)Nc1sc2c(c1-c1nc3ccccc3s1)CCN(C(=O)OC(C)(C)C)C2` [Compound 5]: on APE1 [4], the “activity against APE1 in the qHTS assay, in words” value (from here on “activity against APE1”) was “significant loss of activity”.

On to `CC(=O)Nc1sc2c(c1-c1nc3ccccc3s1)CCN(C(C)=O)C2` [Compound 8], for which the “activity against APE1” value on APE1 [4] is given as “significant loss of activity”.

Turning to `CC(=O)Nc1sc2c(c1-c1ccco1)CCNC2` [Compound 13], the “activity against APE1” value at APE1 [4] is on record as “greatly diminished activity”.

As to `CC(=O)Nc1sc2c(c1-c1cccs1)CCNC2` [Compound 14], the “activity against APE1” value at APE1 [4] is “greatly diminished activity”.

For the compound `CC(=O)Nc1sc2c(c1-c1cc3ccccc3s1)CCNC2` [Compound 15], the “activity against APE1” value at APE1 [4] was “greatly diminished activity”.

Take `CC(=O)Nc1sc2c(c1-c1cc3ccccc3o1)CCNC2` [Compound 17]: the “activity against APE1” value on APE1 [4] is recorded as “greatly diminished activity”.

For the compound `CC(=O)Nc1sc2c(c1-c1ncco1)CCNC2` [Compound 19], at APE1 [4], the “activity against APE1” value is given as “greatly diminished activity”.

Regarding `CC(=O)Nc1sc2c(c1-c1nccs1)CCNC2` [Compound 20], the “activity against APE1” value at APE1 [4] was “greatly diminished activity”.

As to `CC(=O)Nc1sc2c(c1-c1nc3ccccc3o1)CCN(C(C)C)C2` [Compound 23], at APE1 [4] (relative to lead compound 3), the loss in activity was determined as 10 fold.

With `CC(=O)Nc1sc2c(c1-c1nc(-c3ccccc3)cs1)CCN(C(C)C)C2` [Compound 24], the “activity against APE1” value on APE1 [4] is given as “activity comparable to the lead compound”.

For `CC(C)(C)C(=O)Nc1sc2c(c1-c1nc3ccccc3s1)CCNC2` [Compound 26], the “activity against APE1” value on APE1 [4] was “inactive”.

Consider `O=C(CCc1ccccc1)Nc1sc2c(c1-c1nc3ccccc3s1)CCNC2` [Compound 30], for which, on APE1 [4], the “activity against APE1” value is “inactive”.

Consider `COC(=O)c1sc2c(c1-c1nc3ccccc3s1)CCNC2` [Compound 41], for which, at APE1 [4], the “activity against APE1” value is recorded as “complete loss of activity”.

On to `O=C(O)c1sc2c(c1-c1nc3ccccc3s1)CCNC2` [Compound 42], for which the “activity against APE1” value on APE1 [4] was “complete loss of activity”.

With `Cc1nnc(-c2sc3c(c2-c2nc4ccccc4s2)CCNC3)o1` [Compound 43], the “activity against APE1” value at APE1 [4] is “completely inactive”.

For `Cc1noc(-c2sc3c(c2-c2nc4ccccc4s2)CCNC3)n1` [Compound 44], on APE1 [4], the “activity against APE1” value was “completely inactive”.

For the compound `Cc1nnc(Nc2sc3c(c2-c2nc4ccccc4s2)CCNC3)o1` [Compound 45], on APE1 [4], the “activity against APE1” value is given as “modest activity” and the “less activity than the corresponding amide analog (4)” value is listed as “approximately 8 fold”.

With `Cc1noc(Nc2sc3c(c2-c2nc4ccccc4s2)CCNC3)n1` [Compound 46], at APE1 [4], the “activity against APE1” value is “modest activity” and the “less activity than the corresponding amide analog (4)” value is “approximately 8 fold”.

For the compound `CC(=O)Nc1sc2c(c1-c1nc3ccccc3s1)CCOC2` [Compound 47], at APE1 [4], the “activity against APE1” value was “still active against APE1, albeit only at the highest concentration”.

For `CC(=O)Nc1sc2c(c1-c1nc3ccccc3s1)CCSC2` [Compound 48], on APE1 [4], the “activity against APE1” value is on record as “still active against APE1, albeit only at the highest concentration”.

Consider `CC(=O)Nc1sc2cnccc2c1-c1nc2ccccc2s1` [Compound 50], for which the “activity against APE1” value on APE1 [4] was “completely inactive”.

Compound `CC(=O)Nc1sc2c(c1-c1nc3ccccc3s1)CNC2` [Compound 52, N-(3-(benzo[d]thiazol-2-yl)-5,6-dihydro-4H-thieno[2,3-c]pyrrol-2-yl)acetamide] registered an IC50 against APE1 [4] of 3.1 µM. The “inhibition of HeLa whole cell extract AP site incision” value in data set [1] (10 µM inhibitor) was “almost complete inhibition”. Besides, the inhibition at 100 µM in data set [1] was around 100%. Besides, on APE1 [2], the KM increase entry is recorded as “up to 10 fold”, the mode of inhibition result is reported as “competitive inhibitors” and the kcat decrease entry is recorded as “less than 6 fold”. Further, the APE1-DNA binary complex result on APE1-DNA complex was “essentially absent”. In the data set on HeLa cells, the IC50 was around 30 µM; the “potentiation of cytotoxic effects of MMS and TMZ” value is recorded as “greatly potentiated”; the “concentration of optimal synergy with MMS and TMZ” value was in the range of 10 to 15 µM. In the data set “Caco-2 permeability”, the Papp is 680 ×10⁻⁶ cm/s. The tolerability entry in data set [3] was “well tolerated by the animals, with no adverse effects noted”.

Regarding `CC(=O)Nc1sc2c(c1-c1nc3ccccc3s1)CNCC2` [Compound 53], the “activity against APE1” value at APE1 [4] is given as “only modest efficacy”.

Take `CC(=O)Nc1sc2c(c1-c1nc3ccccc3s1)CCN(C(C)C)CC2` [Compound 55]: in data set [1], the inhibition at 100 µM is around 100%.
